Ten compounds from ChEMBL document CHEMBL1157464, “1-[(3-Aryloxy-3-aryl)propyl]-1H-imidazoles, new imidazoles with potent activity against Candida albicans and dermatophytes. Synthesis, structure-activity relationship, and molecular modeling studies” (J Med Chem, 2008) can be followed below.

Assay [1] deals with Candida albicans. Nature of the assay: Antifungal activity against Candida albicans ATCC 10261 at 35 degC after 48 to 96 hrs by broth microdilution test. The format is functional. In outline:
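Minimal fungicidal concentration for Candida. […] MFC is the lowest concentration allowing fewer than two colonies (99% killing).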

For assay [2], the system named is Arthrodermataceae. The experiment in a line: Antifungal activity against dermatophytes at 28 degC after 7 days by broth microdilution test. The format is functional. The note with it: 168 h. In outline:
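Ten clinical isolates (two M. canis, five M. gypseum, three T. mentagrophytes) tested by NCCLS M38-A broth microdilution in MOPS-buffered RPMI 1640, pH 7.0, over 0.25–128 µg/mL. Conidial/hyphal suspension from PDA slants (28 °C, 7 days) adjusted to 65–70% transmittance at OD530, then diluted 1:50.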
(Broth dilution looks for growth in wells or tubes with falling amounts of substance.)

Assay [3] relates to Arthrodermataceae. Nature of the assay: Antifungal activity against dermatophytes at 28 degC after 48 to 96 hrs by broth microdilution test.
Assay [4] relates to Arthrodermataceae. The experiment in a line: Antifungal activity against dermatophytes at 28 degC after 5 days by broth microdilution test. The settings on record: for MFC: Arthrodermataceae.
The test system of another assay is Candida parapsilosis. The experiment in a line: Antifungal activity against Candida parapsilosis ATCC 22019 at 35 degC after 48 hrs by broth microdilution test. The format is functional. In outline: (§1)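 Broth microdilution per NCCLS M27-A2. Stocks in 100% DMSO, diluted in RPMI 1640 with 0.165 M MOPS at pH 7.0; final range 0.25–128 µg/mL. Inoculum 1000–5000 cells/mL from SDA subcultures. […] C. parapsilosis ATCC22019 served as QC strain.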

The test system of assay [5] is Candida albicans. Nature of the assay: Antifungal activity against Candida albicans ATCC 10261 at 35 degC after 48 hrs by broth microdilution test. The class given is functional. Put shortly: as §1
Where [6] appears, read: Candida albicans, ATCC 10261, read-out: MFC.
[7] abbreviates: Lodderomyces parapsilosis, ATCC 22019, 48 h, read-out: MFC.
Setting [8] is: Lodderomyces parapsilosis, ATCC 22019, 48 h, read-out: MIC.
Setting [9] is: Candida albicans, ATCC 10261, 48 h, read-out: MIC.
[10] abbreviates: Candida albicans, ATCC 10261, 48 h, read-out: MIC50.
The mark [11] stands for this setting: Candida albicans, ATCC 10261, 48 h, read-out: MIC90.

Values after ≈ are worked out from the molar mass of the structure shown.

As a reminder, the MFC is the lowest tested concentration that kills the fungus rather than only halting it. One may read the MIC as the least concentration at which growth counts as inhibited. For orientation: MIC50 means the lowest concentration that inhibits either 50% of growth or 50% of the strains tested, depending on the study. The term MIC90 denotes the lowest concentration that inhibits either 90% of growth or 90% of the strains tested, depending on the study. As to `Cc1ccc(C(CCn2cncn2)Oc2ccc(Cl)cc2Cl)cc1` (stereo unspecified), the MFC50 in the assay with Candida albicans [1] is greater than 128 µg/mL; in the assay with Arthrodermataceae [3], 32 µg/mL (≈ 88.3 µM). The MFC90 in the assay with Candida albicans [1] and in the assay with Arthrodermataceae [4] was greater than 128 µg/mL in each case. For the same compound, the figures for the MFC in the assay on Candida albicans [1] (setting [6]), against Arthrodermataceae [4] and with Candida parapsilosis (setting [7]) were greater than 128 µg/mL, 122 µg/mL (≈ 336 µM) and 64 µg/mL (≈ 177 µM), respectively. For the same compound, the MIC in the assay with Arthrodermataceae [2] is 17.6 µg/mL (≈ 48.6 µM); in the assay with Candida parapsilosis (setting [8]) it was 32 µg/mL (≈ 88.3 µM); in the assay on Candida albicans [5] (setting [9]) it was greater than 128 µg/mL. The values for the MIC50 with Arthrodermataceae [2] and in the assay on Candida albicans [5] (setting [10]) were 16 µg/mL (≈ 44.2 µM) and greater than 128 µg/mL, respectively. In addition, the MIC90 in the assay with Arthrodermataceae [2] was 32 µg/mL (≈ 88.3 µM); in the assay with Candida albicans [5] (setting [11]) it was greater than 128 µg/mL.
As for `Clc1ccc(OC(CCn2ccnc2)c2ccccc2)c(Cl)c1` (single isomer, unassigned; (-)), in the assay on Candida albicans [1], the minimum fungicidal concentration (MFC) turned out to be 28.6 µg/mL (≈ 82.4 µM), the MFC50 was determined as 32 µg/mL (≈ 92.2 µM) and the MFC90 worked out at 32 µg/mL (≈ 92.2 µM). In the assay on Candida parapsilosis, this compound showed an MFC of 8 µg/mL (≈ 23 µM) and an MIC of 1 µg/mL (≈ 2.88 µM). In the assay with Candida albicans [5], the minimum inhibitory concentration (MIC) was found to be 11.8 µg/mL (≈ 34 µM) and the MIC90 was 16 µg/mL (≈ 46.1 µM).
`CC(C)(C)c1ccc(OC(CCn2ccnc2)c2ccc(Cl)cc2)cc1` (stereo unspecified): the figures for the MFC50 against Candida albicans [1] and in the assay on Arthrodermataceae [3] were 64 µg/mL (≈ 173 µM) and 16 µg/mL (≈ 43.4 µM), respectively. Further, the figures for the MFC90 against Candida albicans [1] and in the assay with Arthrodermataceae [4] were 64 µg/mL (≈ 173 µM) and 32 µg/mL (≈ 86.7 µM), respectively. Further, the MFC amounted to 64 µg/mL (≈ 173 µM) in the assay on Candida albicans [1] (setting [6]), 26 µg/mL (≈ 70.5 µM) against Arthrodermataceae [4] and 4 µg/mL (≈ 10.8 µM) in the assay on Candida parapsilosis (setting [7]). In addition, the values for the MIC against Arthrodermataceae [2], in the assay with Candida parapsilosis (setting [8]) and with Candida albicans [5] (setting [9]) were 9.2 µg/mL (≈ 24.9 µM), 2 µg/mL (≈ 5.42 µM) and 57.1 µg/mL (≈ 155 µM), respectively. Also, the MIC50 amounted to 8 µg/mL (≈ 21.7 µM) against Arthrodermataceae [2] and 64 µg/mL (≈ 173 µM) in the assay on Candida albicans [5] (setting [10]). Also, the MIC90 with Arthrodermataceae [2] was 16 µg/mL (≈ 43.4 µM); with Candida albicans [5] (setting [11]), 64 µg/mL (≈ 173 µM).
In the assay with Candida albicans [1], `Cc1ccc(OC(CCn2ccnc2)c2ccccc2)cc1` (single isomer, unassigned; (+)) displayed a minimal fungicidal concentration (MFC) of 14.9 µg/mL (≈ 51 µM). In the assay on Candida parapsilosis, this compound displayed a minimal fungicidal concentration (MFC) of 8 µg/mL (≈ 27.4 µM) and an MIC of 1 µg/mL (≈ 3.42 µM). Moreover, in the assay on Candida albicans [5], the MIC amounted to 6.5 µg/mL (≈ 22.2 µM) and the MIC90 came to 8 µg/mL (≈ 27.4 µM).
Take `Clc1ccc(OC(CCn2ccnc2)c2ccc(Cl)cc2Cl)c(Cl)c1` (stereo unspecified): in the assay with Candida albicans [1], the MFC50 was determined as 64 µg/mL (≈ 154 µM). For the same compound, the MFC90 with Candida albicans [1] came out at 64 µg/mL (≈ 154 µM). The MFC with Candida albicans [1] (setting [6]) and in the assay on Candida parapsilosis (setting [7]) was 64 µg/mL (≈ 154 µM) each time. Besides, the MIC in the assay with Candida parapsilosis (setting [8]) is 8 µg/mL (≈ 19.2 µM); in the assay with Candida albicans [5] (setting [9]), 51 µg/mL (≈ 123 µM). Besides, the MIC50 with Candida albicans [5] (setting [10]) was 64 µg/mL (≈ 154 µM). Further, the MIC90 in the assay with Candida albicans [5] (setting [11]) stood at 64 µg/mL (≈ 154 µM).
Take `Cc1ccc(OC(CCn2ccnc2)c2ccccc2)cc1` (single isomer, unassigned; (-)): in the assay on Candida albicans [1], the MFC was found to be 51.4 µg/mL (≈ 176 µM), the MFC50 worked out at 64 µg/mL (≈ 219 µM) and the MFC90 was determined as 64 µg/mL (≈ 219 µM). In the assay with Candida parapsilosis, this compound returned an MIC of 2 µg/mL (≈ 6.84 µM). In the assay on Candida albicans [5], this compound gave an MIC of 28.3 µg/mL (≈ 96.8 µM), an MIC50 of 16 µg/mL (≈ 54.7 µM) and an MIC90 of 64 µg/mL (≈ 219 µM).
In the case of `Clc1ccc(C(OCCn2ccnc2)c2ccc(Cl)cc2Cl)cc1.O=[N+]([O-])O` (stereo unspecified), the MFC50 with Candida albicans [1] is 128 µg/mL. In the assay on Candida albicans [1], this compound displayed an MFC90 of 256 µg/mL. For the same compound, the MFC in the assay with Candida albicans [1] (setting [6]) came to 145 µg/mL; in the assay on Candida parapsilosis (setting [7]), 32 µg/mL. Further, the MIC in the assay on Candida parapsilosis (setting [8]) was 16 µg/mL; with Candida albicans [5] (setting [9]), 34.4 µg/mL. The MIC50 in the assay with Candida albicans [5] (setting [10]) was determined as 32 µg/mL. Further, the MIC90 in the assay on Candida albicans [5] (setting [11]) was 64 µg/mL.
`Cc1ccc(C(CCn2ccnc2)Oc2c(Cl)cccc2Cl)cc1` (stereo unspecified): in the assay on Candida albicans [1], the MFC50 was 32 µg/mL (≈ 88.6 µM). For the same compound, the MFC90 against Candida albicans [1] came out at 128 µg/mL (≈ 354 µM). In addition, the figures for the minimum fungicidal concentration (MFC) in the assay on Candida albicans [1] (setting [6]) and in the assay with Candida parapsilosis (setting [7]) were 62.9 µg/mL (≈ 174 µM) and 16 µg/mL (≈ 44.3 µM), respectively. Moreover, the MIC was found to be 1 µg/mL (≈ 2.77 µM) in the assay with Candida parapsilosis (setting [8]) and 42 µg/mL (≈ 116 µM) in the assay with Candida albicans [5] (setting [9]). Moreover, the MIC50 in the assay on Candida albicans [5] (setting [10]) came to 8 µg/mL (≈ 22.1 µM). In addition, the MIC90 in the assay with Candida albicans [5] (setting [11]) is 128 µg/mL (≈ 354 µM).
As for `Clc1ccc(OC(CCn2ccnc2)c2ccccc2)c(Cl)c1` (stereo in doubt; (+)-14a), in the assay with Candida albicans [1], the MFC is 7.4 µg/mL (≈ 21.3 µM) and the MFC90 was found to be 8 µg/mL (≈ 23 µM). In the assay on Candida parapsilosis, this compound yielded an MFC of 4 µg/mL (≈ 11.5 µM) and an MIC of 0.5 µg/mL (≈ 1.44 µM). In the assay with Candida albicans [5], the MIC amounted to 3.2 µg/mL (≈ 9.22 µM), the MIC50 was found to be 4 µg/mL (≈ 11.5 µM) and the MIC90 stood at 4 µg/mL (≈ 11.5 µM).
In turn, `Cc1ccc(C(CCn2ccnc2)Oc2ccc(Cl)cc2C)cc1` (stereo unspecified) showed an MFC50 in the assay on Candida albicans [1] of 64 µg/mL (≈ 188 µM). In the assay with Candida albicans [1], this compound yielded an MFC90 of 64 µg/mL (≈ 188 µM). Also, the minimum fungicidal concentration (MFC) with Candida albicans [1] (setting [6]) was found to be 58 µg/mL (≈ 170 µM); in the assay with Candida parapsilosis (setting [7]), 16 µg/mL (≈ 46.9 µM). Also, the MIC turned out to be 4 µg/mL (≈ 11.7 µM) with Candida parapsilosis (setting [8]) and 16 µg/mL (≈ 46.9 µM) in the assay with Candida albicans [5] (setting [9]). Also, the MIC50 in the assay on Candida albicans [5] (setting [10]) was determined as 16 µg/mL (≈ 46.9 µM). In addition, the MIC90 in the assay with Candida albicans [5] (setting [11]) was found to be 16 µg/mL (≈ 46.9 µM).
